# From ChEMBL document CHEMBL3856222, “Design, structure activity relationship, cytotoxicity and evaluation of antioxidant activity of curcumin derivatives/analogues” (Eur J Med Chem, 2016)
# Where a name gives a salt, the structure may show the parent alone.
# Experiments:
# [1] = Cytotoxicity against human HeLa cells assessed as decrease in cell viability after 48 hrs by MTT assay; type: functional, cell-based
# Procedure, shortened: (§1)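 Cells seeded at 2 x 10^3 per well in MEM with 10% FBS and left to attach for 24 h. Exposed 48 h to 5, 10, 20, 50, 100 and 200 µM (printed µM/mL). Controls got medium with 0.2% DMSO. Duplicate treatments. After PBS wash, MTT (stock 1 mg/mL) added for 4 h at 37 °C. Formazan dissolved in DMSO and OD read at 590 nm.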
# [2] = Antioxidant activity assessed as nitric oxide radical scavenging activity at 2 uM incubated in dark for 20 mins relative to control; type: functional
# [3] = Antioxidant activity assessed as DPPH free radical scavenging activity at 10 uM incubated in dark for 20 mins relative to control; type: functional
# Procedure, shortened: (§2)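 Compounds dissolved in DMSO and diluted in 100 mM Tris–HCl (pH 7.4). DPPH (0.1 mM in methanol) added with vigorous shaking, then held in the dark at room temperature for 20 min. Absorbance read at 517 nm with DMSO baseline correction. Compound-free control prepared the same way. Run in triplicate.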
# [4] = Antioxidant activity assessed as DPPH free radical scavenging activity at 50 uM incubated in dark for 20 mins relative to control; type: functional; procedure, shortened: as §2
# [5] = Antioxidant activity assessed as nitric oxide radical scavenging activity at 50 uM incubated in dark for 20 mins relative to control; type: functional
# [6] = Antioxidant activity assessed as DPPH free radical scavenging activity at 20 uM incubated in dark for 20 mins relative to control; type: functional; procedure, shortened: as §2
# [7] = Cytotoxicity against human HCT116 cells assessed as decrease in cell viability after 48 hrs by MTT assay; type: functional, cell-based; conditions: HCT-116, 48 h; procedure, shortened: as §1
# [8] = Antioxidant activity assessed as nitric oxide radical scavenging activity at 20 uM incubated in dark for 20 mins relative to control; type: functional
# [9] = Cytotoxicity against human QG56 cells assessed as decrease in cell viability after 48 hrs by MTT assay; type: functional, cell-based; conditions: QG-56, 48 h; procedure, shortened: as §1
# [10] = Antioxidant activity assessed as nitric oxide radical scavenging activity at 10 uM incubated in dark for 20 mins relative to control; type: functional
# [11] = Antioxidant activity assessed as DPPH free radical scavenging activity at 2 uM incubated in dark for 20 mins relative to control; type: functional; procedure, shortened: as §2
Structure (SMILES),IC50 [1] [µM],Activity [2] [%],Activity [3] [%],Activity [4] [%],Activity [5] [%],Activity [6] [%],IC50 [7] [µM],Activity [8] [%],IC50 [9] [µM],Activity [10] [%],Activity [11] [%]
COc1cc(/C=C/C(=O)C2=C(/C=C/c3ccc(O)c(OC)c3)NC(=S)NC2c2ccccc2Cl)ccc1O (stereo not drawn),50,15.5,43.2,60,55.6,56.6,100,39.2,50,21.2,16.2
COc1cc(/C=C/C(=O)C2=C(/C=C/c3ccc(O)c(OC)c3)NC(=S)NC2c2ccc(N(C)C)cc2)ccc1O (stereo not drawn),12.5,32.3,72,89.5,84,83,12.5,72.1,25,59,30.2
COc1cc(/C=C/C(=O)C2=C(/C=C/c3ccc(O)c(OC)c3)NC(=O)NC2c2ccccc2)ccc1O (stereo not drawn),100,10.5,26.4,40.2,50.2,38.2,25,31,50,20,15.2
COc1cc(/C=C/C(=O)C2=C(/C=C/c3ccc(O)c(OC)c3)NC(=O)NC2c2ccc(C)cc2)ccc1O (stereo not drawn),100,15.5,29.9,46,52.2,38.2,12.5,36.3,100,23.9,17.2
COc1cc(/C=C/C(=O)C2=C(/C=C/c3ccc(O)c(OC)c3)NC(=S)NC2c2ccc(C)cc2)ccc1O (stereo not drawn),25,10.2,43.2,62,41,51,50,30,12.5,19.9,15.5
COc1cc(/C=C/C(=O)C2=C(/C=C/c3ccc(O)c(OC)c3)NC(=S)NC2c2ccccc2)ccc1O (stereo not drawn),25,16.6,26.5,48,50.4,38,100,36.6,100,22,15.5
COc1cc(/C=C/C(=O)C2=C(/C=C/c3ccc(O)c(OC)c3)NC(=O)NC2c2ccccc2O)ccc1O (stereo not drawn),50,29.9,73.6,88.9,88,81,100,80.9,100,71,33.6
COc1cccc2c1C(=O)c1c(O)c3c(c(O)c1C2=O)C[C@@](O)(C(=O)CO)C[C@@H]3O[C@H]1C[C@H](N)[C@H](O)[C@H](C)O1 [DOXORUBICIN HYDROCHLORIDE],2.5,,,,,,5,,2.5,,
COc1cc(/C=C/C(=O)C2=C(/C=C/c3ccc(O)c(OC)c3)NC(=O)NC2c2cccc([N+](=O)[O-])c2)ccc1O (stereo not drawn),100,10.2,51.2,71,48,66.3,50,33,25,19.9,17
COc1cc(/C=C/C(=O)C2=C(/C=C/c3ccc(O)c(OC)c3)NC(=O)NC2c2ccccc2Cl)ccc1O (stereo not drawn),100,16.6,40,55.5,56,46,50,38.7,100,23,20.2
COc1cc(/C=C/C(=O)C2=C(/C=C/c3ccc(O)c(OC)c3)NC(=S)NC2c2c(Cl)cccc2Cl)ccc1O (stereo not drawn),100,15,29,50.2,50,43.2,50,33.9,100,20.2,17.7
COc1cc(/C=C/C(=O)C2=C(/C=C/c3ccc(O)c(OC)c3)NC(=O)NC2c2c(Cl)cccc2Cl)ccc1O (stereo not drawn),25,11.2,19.2,43.2,44.2,31.9,50,33,100,20,11.2
COc1cc(/C=C/C(=O)C2=C(/C=C/c3ccc(O)c(OC)c3)NC(=S)NC2c2ccccc2O)ccc1O (stereo not drawn),25,34,60.2,86.3,88.5,72.3,100,79.9,50,70.8,25
COc1cc(/C=C/C(=O)C2=C(/C=C/c3ccc(O)c(OC)c3)NC(=O)NC2c2ccc(N(C)C)cc2)ccc1O (stereo not drawn),25,28.2,37.6,56,89.2,48,12.5,82.2,12.5,69.9,17.9
COc1cc(/C=C/C(=O)C2=C(/C=C/c3ccc(O)c(OC)c3)NC(=O)NC2c2ccc(O)cc2)ccc1O (stereo not drawn),25,33.3,75,90.3,86.2,84.6,100,80.1,50,72,25
COc1cc(/C=C/C(=O)CC(=O)/C=C/c2ccc(O)c(OC)c2)ccc1O [CURCUMIN],50,12.2,33.2,50.2,59.9,42.2,50,36.5,100,22.2,6
